Data published in PMC7810150 (Journal of medicinal chemistry, 2020).
Read-outs that look alike come from different tables or passages of the source. Marks after values point to notes of the source that are not given here.

Experiments:
EWS-FLI1 and Sp1 mRNA = test: TC32 xenograft tumor tissue mRNA analysis; format: in vivo, mice; conditions: tumors collected 6 h after the sixth dose, n = 3/group
How it was run: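 Three mice per group were taken from the q3dx8 IV xenograft study. Tumors were resected 6 h after the 6th dose, rinsed in sterile PBS, snap-frozen in liquid nitrogen and stored at −80 °C. Tissue was cut semifrozen and ground under liquid nitrogen. Total RNA was extracted in RLT lysis buffer with a silica-column kit.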

[1] = test system: EWS-FLI1 and NR0B1 protein; conditions: TC32 cells, 24 h, 10, 30 and 300 nM
TC32 Ewing sarcoma cells [2] = test: 72 h growth inhibition; format: cell-based
TC32 tumors = test: TC32 cell line xenograft efficacy in nu/nu mice; format: in vivo; conditions: for effect on survival (and tumor volume) / median survival: q3dx8 IV, MTMox32E […] mg/kg, MTM 1 mg/kg; for median survival: vehicle 22 days
How it was run: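 TC32 cells in 1:1 RPMI (no FBS)/Matrigel, 1.0 × 10^6 cells per 100 μL, injected subcutaneously into the flank of female athymic nu/nu mice. Mice with tumors of at least 50 mm3 (14–28 days post implantation) were randomized. Dosing was IV bolus in 5% Kolliphor EL/2% DMSO/93% saline. Tumor volume was measured every 3 days, with euthanasia at 20 mm tumor length. Tumor volume was compared at day 16 by one-way ANOVA; survival by log-rank (Holm-Sidak).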

[3] = test system: Sp1, VEGFA and BCL-2 mRNA; test: Target gene mRNA expression by qRT-PCR in PC3 cells; format: cell-based; conditions: 6 h treatment
How it was run: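 PC3 cells, 300,000/well, were washed with DPBS at ~75% confluence (48–72 h). They were treated 6 h with test compound at 0, 100, 300, 1000 nM or mithramycin at 0, 30, 100, 300 nM. Cells were harvested by trypsin; RNA was isolated and cDNA made. qRT-PCR expression was calculated relative to GAPDH (ΔΔCt). Error bars are SEM of at least two biological replicates.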

EWS-FLI1 = EWS-FLI1 (Homo sapiens, UniProt Q01543+Q01844); conditions: 10 μM, 6 h incubation, TC32 cells; DMSO control 48.9 °C
EWS-FLI1 mRNA = test: Target gene mRNA expression by qRT-PCR in TC32 cells; format: cell-based; conditions: 6 h incubation
How it was run: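 TC32 cells, 300,000/well, were DPBS-washed at ~75% confluence (48–72 h). They were exposed 6 h to test compound at 0, 30, 100, 300 nM or mithramycin at 0, 10, 30, 100 nM. After trypsin collection, RNA was isolated and reverse-transcribed. mRNA was quantified by qRT-PCR relative to GAPDH (ΔΔCt). SEM is from at least two biological replicates.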

[4] = estimated from literature data, cited from earlier work
TC32 Ewing sarcoma cells [5] = conditions: 72 h; cited from earlier work
PC3 prostate cells = conditions: read-out: PC3 GI50, 72 h; cited from earlier work
[6] = test system: EWS-FLI1 transcriptional activity (NR0B1 promoter); test: Luciferase reporter assay, NR0B1 promoter, in TC32 cells; format: cell-based; conditions: read-out: EC50, NR0B1-mediated luciferase expression; 12 h incubation
CMV promoter = conditions: cited from earlier work
[7] = test system: EWS-FLI1 transcriptional activity (NR0B1 promoter); conditions: read-out: EC50 in a similar reporter cell line; cited from earlier work

(E)-3-(2′-{2-[(Methyl l-Phenylalanyl-l-tryptophanate)amino]-2-oxoethoxy}imino) MTM [MTMox32E]
EWS-FLI1 and Sp1 mRNA levels in tumor (EWS-FLI1 and Sp1 mRNA): reduced mRNA levels of both EWS-FLI1 (p = 0.002) and Sp1 (p = 0.04) | EWS-FLI1 protein levels [1]: did not affect the protein levels of EWS-FLI1 | NR0B1 protein expression [1]: greatly diminished the expression of NR0B1 | TC32 GI50 (TC32 Ewing sarcoma cells [2]): 79 nM | effect on survival (and tumor volume) (TC32 tumors): significant in comparison to control (p = 0.0001) and MTM (p = 0.0385) | median survival (TC32 tumors): 38 days | effect on survival (TC32 tumors; qMWFx2, 14 mg/kg): statistically significant improvement in survival over vehicle control group | Sp1, VEGFA and BCL-2 mRNA [3]: minimally affected Sp1, VEGFA, and BCL-2 | Tagg of EWS-FLI1 (EWS-FLI1): 51.7 °C | EWS-FLI1 mRNA levels (EWS-FLI1 mRNA): decreased EWS-FL1 mRNA levels in a concentration-dependent manner

CO[C@@H]([C@@H]1Cc2cc3cc(O[C@H]4CC(O[C@H]5CC(O)[C@H](O)C(C)O5)[C@H](O)C(C)O4)c(C)c(O)c3c(O)c2C(=O)[C@H]1O[C@H]1CC(O[C@H]2CC(O[C@H]3CC(O)[C@H](O)C(C)O3)[C@@H](O)C(C)O2)[C@H](O)C(C)O1)[C@@H](O)C(C)=O (some centres unmarked) [EC-8042]
clearance (CL/F) ([4]; IP, 24 mg/kg, CL/F): 7197^b mL/h/kg | dose-normalized systemic exposure (AUC/D) ([4]; IP, 24 mg/kg): 202 kg·ng·h/mL/mg | volume of distribution (Vd) ([4]; IP, 24 mg/kg): 11.259 L/kg

CO[C@@H]([C@@H]1Cc2cc3cc(O[C@H]4C[C@@H](O[C@H]5C[C@@H](O)[C@H](O)[C@@H](C)O5)[C@H](O)[C@@H](C)O4)c(C)c(O)c3c(O)c2C(=O)[C@H]1O[C@H]1C[C@@H](O[C@H]2C[C@@H](O[C@H]3C[C@](C)(O)[C@H](O)[C@@H](C)O3)[C@@H](O)[C@@H](C)O2)[C@H](O)[C@@H](C)O1)[C@@H](O)C(C)=O [MTM SK]
clearance (CL) ([4]; IV, 18 mg/kg): 43.17 mL/min/kg | dose-normalized systemic exposure (AUC/D) ([4]; IV, 18 mg/kg): 386 kg·ng·h/mL/mg | volume of distribution (Vd) ([4]; IV, 18 mg/kg): 0.857 L/kg

mithramycin A [MTM]
EWS-FLI1 and Sp1 mRNA levels in tumor (EWS-FLI1 and Sp1 mRNA): reduced Sp1 mRNA levels (p = 0.003), but not EWS-FLI1 | TC32 GI50 (TC32 Ewing sarcoma cells [5]): 32 nM | effect on survival (and tumor volume) (TC32 tumors): not statistically different than the control group | median survival (TC32 tumors): 31 days | GI50 (PC3 prostate cells): 83 nM | EC50 [6]: 68 nM | Sp1, VEGFA and BCL-2 mRNA [3]: minimally affected Sp1, VEGFA, and BCL-2 | effect on cells expressing luciferase under the control of a CMV promoter (CMV promoter): had no effect | EC50 [7]: 5 to 100 nM | EWS-FLI1 mRNA levels (EWS-FLI1 mRNA): decreased EWS-FL1 mRNA levels in a concentration-dependent manner
